Test results: ChEMBL document CHEMBL1151735, “Further studies with the 2-amino-1,3-thiazol-4(5H)-one class of 11beta-hydroxysteroid dehydrogenase type 1 inhibitors: reducing pregnane X receptor activity and exploring activity in a monkey pharmacodynamic model” (J Med Chem, 2008)
Blank lines part the entries; values can stand above or below the molecule they belong to. Activity calls are given as the source filed them. The calls are words filed in the database; no cut-off is given here.

Legend:
[1] = target: T1, 11-beta-hydroxysteroid dehydrogenase 1 (Homo sapiens, UniProt P28845); assay: Inhibition of human 11beta-HSD1 expressed in CHO cells assessed as conversion of cortisone to cortisol by ELISA; assay type: cell-based
T1 sequence (P28845 whole entry): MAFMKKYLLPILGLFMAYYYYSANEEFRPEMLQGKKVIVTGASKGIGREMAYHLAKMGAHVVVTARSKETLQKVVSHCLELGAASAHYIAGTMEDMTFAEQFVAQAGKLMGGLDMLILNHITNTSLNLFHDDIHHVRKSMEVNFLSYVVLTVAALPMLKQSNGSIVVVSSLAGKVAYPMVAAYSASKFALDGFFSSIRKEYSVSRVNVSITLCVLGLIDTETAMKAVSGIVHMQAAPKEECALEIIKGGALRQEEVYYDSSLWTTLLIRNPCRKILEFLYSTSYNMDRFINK

[2] = target: T2, 11-beta-hydroxysteroid dehydrogenase type 2 (Homo sapiens, UniProt P80365); assay: Inhibition of human 11beta-HSD2 expressed in CHO cells using [3H]cortisol by scintillation proximity assay; assay type: cell-based
T2 sequence (P80365 whole entry): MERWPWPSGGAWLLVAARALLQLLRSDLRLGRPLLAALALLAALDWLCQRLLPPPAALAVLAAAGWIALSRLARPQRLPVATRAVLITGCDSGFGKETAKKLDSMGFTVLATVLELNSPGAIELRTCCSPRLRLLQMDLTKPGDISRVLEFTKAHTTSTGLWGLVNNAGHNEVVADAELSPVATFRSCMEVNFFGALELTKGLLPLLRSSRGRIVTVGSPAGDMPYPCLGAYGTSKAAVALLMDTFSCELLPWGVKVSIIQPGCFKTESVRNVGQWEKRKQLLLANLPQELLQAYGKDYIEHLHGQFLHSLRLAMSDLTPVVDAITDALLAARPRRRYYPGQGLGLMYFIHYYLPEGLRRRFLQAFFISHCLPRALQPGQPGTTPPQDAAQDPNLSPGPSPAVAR
Summary of the method: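 Human 11β-HSD2 from CHO cells with [3H]cortisol 3 nM and NAD+ 300 µM, in 0.1 M sodium phosphate pH 7.6. 1 h at room temperature, then stopped with 18β-glycyrrhetinic acid. Anticortisol antibody and antimouse SPA beads added for 30 min; radiometric read-out.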

[3] = target: T3, Nuclear receptor subfamily 1 group I member 2 (Homo sapiens, UniProt O75469); assay: Transactivation of human PXR transfected in HEK cells at 20 uM by luciferase reporter gene assay relative to 12.5 uM rifampin; assay type: cell-based; settings: hek293, 20 µM
T3 sequence (O75469 whole entry): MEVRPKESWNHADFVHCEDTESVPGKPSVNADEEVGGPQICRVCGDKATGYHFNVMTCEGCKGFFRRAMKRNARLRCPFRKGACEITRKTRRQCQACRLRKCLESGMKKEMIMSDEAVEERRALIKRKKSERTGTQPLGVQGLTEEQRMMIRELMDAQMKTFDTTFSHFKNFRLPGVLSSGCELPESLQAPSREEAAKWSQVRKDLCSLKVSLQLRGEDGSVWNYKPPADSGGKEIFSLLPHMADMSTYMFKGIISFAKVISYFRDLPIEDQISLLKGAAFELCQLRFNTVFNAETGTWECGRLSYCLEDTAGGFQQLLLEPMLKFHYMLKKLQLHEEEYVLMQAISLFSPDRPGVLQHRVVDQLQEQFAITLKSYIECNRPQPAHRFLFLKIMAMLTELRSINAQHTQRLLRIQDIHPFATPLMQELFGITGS
Summary of the method: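 HEK cells transfected with human PXR fused to a firefly luciferase reporter. Luciferase activity is expressed as percent of the 12.5 µM rifampin response. Run in triplicate; SEM reported.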

[4] = target: T1, 11-beta-hydroxysteroid dehydrogenase 1; assay: Inhibition of human recombinant 11beta-HSD1 expressed in Escherichia coli using [3H]cortisone by scintillation proximity assay
[5] = Volume of distribution at steady state in mouse at 2 mg/kg, iv and 10 mg/kg, po; assay type: ADME, organism-based; settings: in vivo, read-out: Vdss
[6] = AUC (0 to infinity) in rat at 5 mg/kg, po; assay type: ADME, organism-based; set-up: time infinity, dose 5 mg/kg, route oral; settings: plasma
[7] = Half life in rat at 2 mg/kg, iv; assay type: ADME, organism-based; set-up: dose 2 mg/kg, route intravenous; settings: in vivo
[8] = AUC (0 to infinity) in dog at 5 mg/kg, po; assay type: ADME, organism-based, Canis lupus familiaris; set-up: time infinity, dose 5 mg/kg, route oral; settings: plasma
[9] = Oral bioavailability in dog at 5 mg/kg; assay type: ADME, organism-based, Canis lupus familiaris; settings: in vivo
[10] = Half life in mouse at 2 mg/kg, iv; assay type: ADME, organism-based; set-up: dose 2 mg/kg, route intravenous; settings: in vivo
[11] = Volume of distribution at steady state in monkey at 2 mg/kg, iv and 10 mg/kg, po; assay type: ADME, organism-based, Macaca mulatta; settings: rhesus monkey, in vivo, read-out: Vdss
Cynomolgus monkey [12] = assay: Inhibition of 11beta-HSD1 in mesenteric fat of cynomolgus monkey assessed as conversion of [3H]cortisone to [3H]cortisol at 30 mg/kg, po after 2 hrs; assay type: functional, organism-based; set-up: dose 30 mg/kg; settings: Macaca fascicularis
Summary of the method: (§1)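 Male cynomolgus monkeys, at least four per group, given a single nasal-gastric dose in 1% Tween 80/47.5% Ora-Plus/51.5% water. Plasma and mesenteric fat taken 2 h post-dose and snap-frozen. About 50 mg fat pieces, in triplicate, incubated 1 h at 37 °C in KRP buffer pH 7.4 containing 3H-cortisone. 3H-cortisol in the medium quantified by SPA with anti-cortisol antibody beads.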

[13] = Clearance in mouse at 2 mg/kg, iv and 10 mg/kg, po; assay type: ADME, organism-based; settings: in vivo
[14] = Oral bioavailability in mouse at 10 mg/kg; assay type: ADME, organism-based; settings: in vivo
[15] = Volume of distribution at steady state in rat at 2 mg/kg, iv and 5 mg/kg, po; assay type: ADME, organism-based; settings: in vivo, read-out: Vdss
Cytochrome P450 3A4 [16] = target: T4, Cytochrome P450 3A4 (Homo sapiens, UniProt P08684); assay: Induction of CYP3A4 activity in cryopreserved human hepatocytes from male DJV donars with no adverse medical history or substance or alcohol abuse at 20 uM relative to 20 uM rifampin
T4 sequence (P08684 whole entry): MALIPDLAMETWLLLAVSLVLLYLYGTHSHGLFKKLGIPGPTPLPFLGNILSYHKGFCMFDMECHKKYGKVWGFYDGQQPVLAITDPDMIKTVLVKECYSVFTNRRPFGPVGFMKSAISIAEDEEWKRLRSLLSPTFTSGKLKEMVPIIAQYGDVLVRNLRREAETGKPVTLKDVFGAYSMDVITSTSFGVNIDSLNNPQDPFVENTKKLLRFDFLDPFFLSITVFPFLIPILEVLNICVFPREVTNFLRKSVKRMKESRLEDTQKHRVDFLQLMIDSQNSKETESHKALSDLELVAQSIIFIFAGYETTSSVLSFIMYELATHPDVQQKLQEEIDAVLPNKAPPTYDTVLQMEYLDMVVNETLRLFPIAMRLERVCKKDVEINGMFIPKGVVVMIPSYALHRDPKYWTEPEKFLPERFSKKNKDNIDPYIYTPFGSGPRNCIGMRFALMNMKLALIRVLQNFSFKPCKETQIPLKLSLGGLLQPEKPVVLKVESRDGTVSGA

[17] = target: T5, 11-beta-hydroxysteroid dehydrogenase 1 (Mus musculus, UniProt P50172); assay: Inhibition of mouse 11beta-HSD1 expressed in CHO cells assessed as conversion of cortisone to cortisol by ELISA; assay type: cell-based
T5 sequence (P50172 whole entry): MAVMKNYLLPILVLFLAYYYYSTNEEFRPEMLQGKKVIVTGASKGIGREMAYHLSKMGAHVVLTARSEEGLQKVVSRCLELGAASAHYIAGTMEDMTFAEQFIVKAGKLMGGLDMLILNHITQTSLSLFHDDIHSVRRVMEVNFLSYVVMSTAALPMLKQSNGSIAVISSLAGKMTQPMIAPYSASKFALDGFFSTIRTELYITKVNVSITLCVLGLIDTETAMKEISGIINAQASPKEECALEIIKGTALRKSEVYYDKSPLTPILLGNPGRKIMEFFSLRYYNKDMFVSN
Summary of the method: (§2)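 CHO cells stably overexpressing the species 11β-HSD1, 30000 per well, seeded 1 day before. Rinsed in HEPES glucose buffer pH 7.4 with 0.1% DMSO. Compound 0.1 nM–10 µM final, 60 min at 37 °C. Cortisone then added (100 nM final) at 37 °C: mouse 45 min, dog 1.5 h, rat and monkey 2 h. Cortisol measured by ELISA.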

Cytochrome P450 3A4 [18] = target: T4, Cytochrome P450 3A4; assay: Induction of CYP3A4 activity in cryopreserved human hepatocytes from female NPV donars with history of tobacco and substance usage at 20 uM relative to 20 uM rifampin
[19] = Inhibition of monkey 11beta-HSD1 expressed in CHO cells assessed as conversion of cortisone to cortisol by ELISA; assay type: cell-based, Macaca mulatta; summary of the method: as §2
[20] = Volume of distribution at steady state in dog at 2 mg/kg, iv and 5 mg/kg, po; assay type: ADME, organism-based, Canis lupus familiaris; settings: in vivo, read-out: Vdss
Summary of the method: (§3)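 Dog PK: intravenous 2 mg kg^-1 in 10% dimethylacetamide, 23% water, 67% PEG 400; oral 5 mg kg^-1 in 1% Tween 80, 47.5% OraPlus, 51.5% water.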

[21] = target: T6, 11-beta-hydroxysteroid dehydrogenase type 1 (Canis lupus familiaris, UniProt Q5XX84); assay: Inhibition of dog 11beta-HSD1 expressed in CHO cells assessed as conversion of cortisone to cortisol by ELISA; assay type: cell-based; summary of the method: as §2
T6 sequence (Q5XX84 whole entry): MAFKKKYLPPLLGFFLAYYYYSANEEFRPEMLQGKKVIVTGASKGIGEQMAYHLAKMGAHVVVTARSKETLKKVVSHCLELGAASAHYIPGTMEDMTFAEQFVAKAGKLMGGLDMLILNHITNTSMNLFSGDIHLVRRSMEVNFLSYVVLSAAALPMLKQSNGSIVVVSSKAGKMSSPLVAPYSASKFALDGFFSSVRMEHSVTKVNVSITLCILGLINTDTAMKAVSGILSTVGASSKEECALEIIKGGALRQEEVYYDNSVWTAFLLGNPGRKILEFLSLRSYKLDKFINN

Cynomolgus monkey [22] = assay: Plasma concentration in cynomolgus monkey at 3 mg/kg, po; assay type: ADME, organism-based, Macaca fascicularis; set-up: dose 3 mg/kg, route oral; settings: in vivo
Summary of the method: (§4)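 Male cynomolgus monkeys, at least four per group, given a single nasal-gastric dose in 1% Tween 80, 47.5% Ora-Plus, 51.5% water. Plasma collected 2 h post-dose and snap-frozen.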

[23] = target: T6, 11-beta-hydroxysteroid dehydrogenase type 1; assay: Inhibition of dog recombinant 11beta-HSD1 expressed in Escherichia coli using [3H]cortisone by scintillation proximity assay
Summary of the method: (§5)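 Purified enzyme expressed in E. coli, dog at 20 nM final and mouse at 5 nM. [3H]cortisone 100 nM, NADPH 200 µM, in 50 mM Tris-HCl, 1 mM EDTA, pH 7.2. 1 h at room temperature, then stopped with 18β-glycyrrhetinic acid. Anticortisol antibody and antimouse SPA beads added for 30 min; read by scintillation counting. Ki derived.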

Cynomolgus monkey [24] = assay: Inhibition of 11beta-HSD1 in mesenteric fat of cynomolgus monkey assessed as conversion of [3H]cortisone to [3H]cortisol at 3 mg/kg, po after 2 hrs; assay type: functional, organism-based; set-up: dose 3 mg/kg; settings: Macaca fascicularis; summary of the method: as §1
[25] = Fraction unbound in cynomolgus monkey plasma protein; assay type: ADME, cell-free, Macaca fascicularis
[26] = Clearance in rat at 2 mg/kg, iv and 5 mg/kg, po; assay type: ADME, organism-based; settings: in vivo
[27] = Half life in monkey at 2 mg/kg, iv; assay type: ADME, organism-based, Macaca mulatta; set-up: dose 2 mg/kg, route intravenous; settings: rhesus monkey, in vivo
Hepatocyte [28] = assay: Induction of CYP3A4 in cryopreserved human hepatocytes from female NPV donars with history of tobacco and substance usage assessed as mRNA expression at 20 uM relative to 20 uM rifampin; assay type: functional
[29] = AUC (0 to infinity) in mouse at 10 mg/kg, po; assay type: ADME, organism-based; set-up: dose 10 mg/kg, route oral, time infinity; settings: plasma
[30] = AUC (0 to infinity) in monkey at 10 mg/kg, po; assay type: ADME, organism-based, Macaca mulatta; set-up: time infinity, dose 10 mg/kg, route oral; settings: rhesus monkey, plasma
[31] = Half life in dog at 2 mg/kg, iv; assay type: ADME, organism-based, Canis lupus familiaris; set-up: dose 2 mg/kg, route intravenous; settings: in vivo; summary of the method: as §3
[32] = Inhibition of monkey recombinant 11beta-HSD1 expressed in Escherichia coli using [3H]cortisone by scintillation proximity assay; set-up: species or system Macaca mulatta
Hepatocyte [33] = assay: Induction of CYP3A4 in cryopreserved human hepatocytes from male DJV donars with no adverse medical history or substance or alcohol abuse assessed as mRNA expression at 20 uM relative to 20 uM rifampin; assay type: functional
[34] = Oral bioavailability in monkey at 10 mg/kg; assay type: ADME, organism-based, Macaca mulatta; settings: rhesus monkey, in vivo
[35] = Oral bioavailability in rat at 5 mg/kg; assay type: ADME, organism-based; settings: in vivo
[36] = target: T7, 11-beta-hydroxysteroid dehydrogenase 1 (Rattus norvegicus, UniProt P16232); assay: Inhibition of rat recombinant 11beta-HSD1 expressed in Escherichia coli using [3H]cortisone by scintillation proximity assay
T7 sequence (P16232 whole entry): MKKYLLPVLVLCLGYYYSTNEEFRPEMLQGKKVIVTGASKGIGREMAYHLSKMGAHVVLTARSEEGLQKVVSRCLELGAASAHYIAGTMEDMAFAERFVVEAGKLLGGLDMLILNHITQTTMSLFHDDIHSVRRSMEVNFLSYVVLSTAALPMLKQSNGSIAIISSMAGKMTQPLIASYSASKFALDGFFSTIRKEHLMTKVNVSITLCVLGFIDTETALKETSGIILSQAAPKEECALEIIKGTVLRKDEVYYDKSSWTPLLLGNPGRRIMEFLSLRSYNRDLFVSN

[37] = target: T5, 11-beta-hydroxysteroid dehydrogenase 1; assay: Inhibition of mouse recombinant 11beta-HSD1 expressed in Escherichia coli using [3H]cortisone by scintillation proximity assay; summary of the method: as §5
Cynomolgus monkey [38] = assay: Plasma concentration in cynomolgus monkey at 30 mg/kg, po; assay type: ADME, organism-based, Macaca fascicularis; set-up: dose 30 mg/kg, route oral; settings: in vivo; summary of the method: as §4
[39] = Clearance in dog at 2 mg/kg, iv and 5 mg/kg, po; assay type: ADME, organism-based, Canis lupus familiaris; settings: in vivo; summary of the method: as §3
[40] = Clearance in monkey at 2 mg/kg, iv and 10 mg/kg, po; assay type: ADME, organism-based, Macaca mulatta; settings: rhesus monkey, in vivo
[41] = target: T7, 11-beta-hydroxysteroid dehydrogenase 1; assay: Inhibition of rat 11beta-HSD1 expressed in CHO cells assessed as conversion of cortisone to cortisol by ELISA; assay type: cell-based; summary of the method: as §2

IC50 [1]: 18 nM
IC50 [2]: > 10000 nM
Activity [3]: 63%
Ki [4]: 26 nM
SMILES: C[C@H](NC1=NC(=O)C(C)(C(C)(C)O)S1)c1ccccc1Cl (some centres undefined)

Activity [3]: 28%
SMILES: C[C@H](NC1=NC(=O)C(C)(CC(C)(C)O)S1)c1ccc(F)cc1 (some centres undefined)

IC50 [1]: 32 nM
IC50 [2]: > 10000 nM
Activity [3]: 26%
Ki [4]: 49 nM
SMILES: C[C@H](NC1=NC(=O)C(C)(C2(O)CCC2)S1)c1ccc(F)cc1 (some centres undefined)

SMILES: C[C@H](NC1=NC(=O)[C@](C)(C(C)(C)O)S1)c1ccc(F)cc1
Vd [5]: 1.4 L/kg
AUC(0-inf) [6]: 9200 ng·h/mL
half-life [7]: 5.6 h
AUC(0-inf) [8]: 54000 ng·h/mL
bioavailability [9]: 91%
half-life [10]: 3.3 h
Vd [11]: 1.9 L/kg
Activity (Cynomolgus monkey [12]): Active
clearance [13]: 26.7 mL/min/kg
bioavailability [14]: 100%
Vd [15]: 2.5 L/kg
Activity (Cytochrome P450 3A4 [16]): 17%
IC50 [17]: 140 nM
Activity (Cytochrome P450 3A4 [18]): 10%
IC50 [19]: 42 nM
Vd [20]: 0.88 L/kg
IC50 [21]: 45 nM
concentration (Cynomolgus monkey [22]): 4.9 µM
Ki [23]: 12 nM
Activity (Cynomolgus monkey [24]): Active
fraction unbound [25]: 0.108
clearance [26]: 5.17 mL/min/kg
IC50 [1]: 34 nM
half-life [27]: 2.2 h
Activity (Hepatocyte [28]): 13%
AUC(0-inf) [29]: 6500 ng·h/mL
AUC(0-inf) [30]: 5700 ng·h/mL
half-life [31]: 7.3 h
Ki [32]: 48 nM
Activity (Hepatocyte [33]): 45%
bioavailability [34]: 65%
bioavailability [35]: 56%
Ki [36]: 300 nM
Ki [37]: 100 nM
concentration (Cynomolgus monkey [38]): 26 µM
Activity [3]: 6%
clearance [39]: 1.42 mL/min/kg
clearance [40]: 20 mL/min/kg
IC50 [41]: 340 nM
Ki [4]: 35 nM
